For assay [1], the system named is L1210. Put plainly: Evaluated for average percent change in body weight from onset to termination of therapy against L1210 Leukemia cells in mice after 150 mg/kg dose administration. Format: functional, Mus musculus. In short, it runs like this: (§1)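 Recipient mice each received 0.1 mL of suspension containing 10⁶ L1210 cells. The line was kept in RPMI 1640 with 10% FBS and was re-passaged i.p. in CD2F1 donor mice every 8 weeks. Drug was given i.p. in DMSO (≤0.025 mL) once daily for 6 consecutive days, starting 24 h after implantation. Groups held 5–10 mice, with vehicle controls. Value is average % body-weight change from onset to end of therapy.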

For assay [2], the species on record is Mus musculus. The experiment in a line: Effect of aging of compound on the activity after 0 min. Type of assay: functional. Put shortly:
(§2)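 Compound, 1 M stock in DMSO, diluted 100 µL into 9.9 mL 200 mM potassium phosphate pH 7.6 at 37 °C; aliquots taken at timed intervals and injected ip (20 µL/g, effective initial dose 0.2 mmol/kg) into female CD-1 mice infected ip with 10⁶ T. rhodesiense Y Tat 1.1, 3 days post-infection; 3–4 mice/group; read-out days survived beyond vehicle controls.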

Assay [3] is filed under the species Mus musculus. The experiment in a line: Effect of aging of compound on the activity after 100 min. Type of assay: functional. In short, it runs like this:
as §2

For assay [4], the species on record is Mus musculus. Put plainly: Effect of aging of compound on the activity after 200 min. Format: functional. In short, it runs like this: as §2
For assay [5], the species on record is Mus musculus. Put plainly: (§3) Percentage of mice survived after 60 days of treatment with the compound was determined. Type of assay: functional. In short, it runs like this:
(§4)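 Mice implanted ip with 10⁶ L1210 leukemia cells (also P388 leukemia and Sarcoma 180); drug given ip in DMSO (≤0.025 mL) once daily for 6 consecutive days from 24 h after implantation, or as single dose; groups of five; vehicle controls. %T/C = mean survival treated/control ×100, excluding 60-day survivors, which are reported separately; weight change from onset to end of therapy used as toxicity.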

Assay [6] relates to L1210. The experiment in a line: Evaluated for average percent change in body weight from onset to termination of therapy against L1210 Leukemia cells in mice after 60 mg/kg dose administration. Type of assay: functional, Mus musculus. In short, it runs like this: as §1
Assay [7] concerns L1210. The description is as §3. Format: functional, Mus musculus. The arrangement: concentration or dose not given beside the values. Put shortly: as §4
For assay [8], the system named is L1210. Put plainly: Evaluated for average percent change in body weight from onset to termination of therapy against L1210 Leukemia cells in mice after 40 mg/kg dose administration. Format: functional, Mus musculus. Put shortly:
as §1

The subject of assay [9] is L1210. The experiment in a line: Average survival time of treated group / control group x(100) was determined. Format: functional, Mus musculus. Put shortly: as §4
The test system of assay [10] is L1210. The experiment in a line: Evaluated for average percent change in body weight from onset to termination of therapy against L1210 Leukemia cells in mice after 200 mg/kg dose administration. Type of assay: functional, Mus musculus. In short, it runs like this: as §1
In assay [11] the test system is L1210. The experiment in a line: Evaluated for average percent change in body weight from onset to termination of therapy against L1210 Leukemia cells in mice after 100 mg/kg dose administration. Format: functional, Mus musculus. Put shortly:
as §1

Assay [12] has as its system L1210. The experiment in a line: Evaluated for average percent change in body weight from onset to termination of therapy against L1210 Leukemia cells in mice after 15 mg/kg dose administration. Type of assay: functional, Mus musculus. Put shortly: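 Mice were implanted with 10⁶ L1210 cells in 0.1 mL, from a line kept in culture and passaged in CD2F1 donor mice. A single i.p. dose was given in DMSO (≤0.025 mL). Groups held 5–10 mice, with vehicle-treated tumor-bearing controls. Read-out is average percent body-weight change from onset to termination of therapy, used as the toxicity index.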

The structures appear in SMILES notation.

Turning to `CN(N(S(C)(=O)=O)S(C)(=O)=O)S(C)(=O)=O`, the Change in weight with L1210 [1] is -7.7%. The “Mean increase in survival” value amounted to 6.3 days in the assay filed under Mus musculus [2], 3.7 days in the assay filed under Mus musculus [3] and 1.2 days in the assay listed under Mus musculus [4]. Moreover, the Survival in the assay filed under Mus musculus [5] is 0%.

Turning to `CS(=O)(=O)N(CCCl)N(S(C)(=O)=O)S(C)(=O)=O`, in the assay on L1210 [6], the Change in weight was -7.2%. The same compound came in with a Survival in the assay with L1210 [7] of 100%.

The compound `CS(=O)(=O)N(CCBr)N(S(C)(=O)=O)S(C)(=O)=O` came in with a Survival in the assay with L1210 [7] of 0%. The Change in weight in the assay with L1210 [1] is given as -2%.

As to `CN(NS(C)(=O)=O)S(C)(=O)=O`, the Change in weight with L1210 [8] is -5.8%. Further, in the assay on L1210 [7], the Survival turned out to be 0%. Also, the T/C in the assay on L1210 [9] is 180%.

Compound `Cc1ccc(S(=O)(=O)N(CCCl)N(S(C)(=O)=O)S(C)(=O)=O)cc1` displayed a Survival in the assay with L1210 [7] of 60%. In addition, the Change in weight with L1210 [1] was -12%. This compound returned a T/C with L1210 [9] of 210%.

`CS(=O)(=O)N(N(CCCl)S(=O)(=O)c1ccccc1)S(C)(=O)=O` returned a Survival with L1210 [7] of 40%. In addition, the Change in weight in the assay on L1210 [1] amounted to 0.5%.

As for `CS(=O)(=O)N(N(CCCl)S(=O)(=O)c1ccc(Cl)cc1)S(C)(=O)=O`, the Survival in the assay with L1210 [7] worked out at 60%. The Change in weight in the assay on L1210 [10] was -3.4%.

In the assay with L1210 [7], `CS(=O)(=O)OCCN(N(S(C)(=O)=O)S(C)(=O)=O)S(C)(=O)=O` registered a Survival of 0%. Also, the Change in weight in the assay with L1210 [11] was -4.2%.

In the assay on L1210 [7], `CS(=O)(=O)N(CCI)N(S(C)(=O)=O)S(C)(=O)=O` yielded a Survival of 0%. Further, in the assay on L1210 [1], the Change in weight turned out to be 8%. Further, the T/C in the assay on L1210 [9] stood at 110%.

In the assay with L1210 [7], `COc1ccc(S(=O)(=O)N(CCCl)N(S(C)(=O)=O)S(C)(=O)=O)cc1` registered a Survival of 100%. Besides, the Change in weight in the assay on L1210 [10] stood at 5.9%.

In the case of `CS(=O)(=O)N(N(CCCl)S(=O)(=O)c1ccc(Br)cc1)S(C)(=O)=O`, in the assay on L1210 [7], the Survival was 60%. Also, the Change in weight in the assay with L1210 [1] stood at 0.9%.

For the compound `CS(=O)(=O)NN(CCCl)S(C)(=O)=O` [VPN-4090CE], the Survival in the assay on L1210 [7] is given as 40%. Also, the Change in weight in the assay with L1210 [12] is recorded as -3.3%. The same compound displayed a T/C in the assay with L1210 [9] of 130%.

Source of the values: ChEMBL document CHEMBL1124882, “Synthesis and evaluation of 1,2,2-tris(sulfonyl)hydrazines as antineoplastic and trypanocidal agents” (1990).
